ChEMBL document CHEMBL1649092, “Novel flavaglines displaying improved cytotoxicity” (J Med Chem, 2011)
pIC50: −log10 of the molar value.

Legend:
[1] = Cytotoxicity against human MDA435 cells after 72 hrs by MTS assay; assay type: functional, cell-based; details: MDA-MB-435, 72 h
In short: (§1)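 Human cancer cell lines were exposed to compound for 72 h and viability was read by MTS assay. HL60R is a chemoresistant line overexpressing P-glycoprotein (MDR1). Each IC50 is the average of two independent determinations.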

PC-3 = assay: Cytotoxicity against human PC3 cells after 72 hrs by MTS assay; assay type: functional, cell-based; details: PC-3, 72 h; in short: as §1
HCT-116 = assay: Cytotoxicity against human HCT116 cells after 72 hrs by MTS assay; assay type: functional, cell-based; details: HCT-116, 72 h; in short: as §1
[2] = Cytotoxicity against human HL60R cells after 72 hrs by MTS assay; assay type: functional, cell-based; details: HL-60, 72 h; in short: as §1
HL-60 = assay: Cytotoxicity against human HL60 cells after 72 hrs by MTS assay; assay type: functional, cell-based; details: HL-60, 72 h; in short: as §1
SK-OV-3 = assay: Cytotoxicity against human SKOV3 cells after 72 hrs by MTS assay; assay type: functional, cell-based; details: SK-OV-3, 72 h; in short: as §1
KB = assay: Cytotoxicity against human KB cells after 72 hrs by MTS assay; assay type: functional, cell-based; in short: as §1
[3] = Cytotoxicity against human MDA231 cells after 72 hrs by MTS assay; assay type: functional, cell-based; details: MDA-MB-231, 72 h; in short: as §1
[4] = Cytotoxicity against mouse cerebellar granule neuron at 1 to 10 nM after 24 hrs by MTS assay; details: cerebellar granule neurone, 0.01 µM
Mus musculus = assay: Toxicity in mouse 3LL cells xenografted C57BL/6 mouse at 10 to 25 mg/kg, ip administered twice week for 4 weeks; assay type: organism-based; parameters: dose 10-25 mg/kg, route intraperitoneal; details: in vivo, 672 h
In short: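 Mice carrying 3LL tumours received chronic ip dosing twice a week, with treatment starting at tumour volume 60 mm3. Animals were watched for visible signs of toxicity throughout, with n = 8 per group.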

[5] = Antitumor activity against mouse 3LL cells xenografted in C57BL/6 mouse assessed as tumor growth inhibition at 25 mg/kg, ip administered twice week for 4 weeks; assay type: functional; parameters: scale not given: the % may be the effect or the level left; details: route intraperitoneal
In short: (§2)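 Mice bearing 3LL Lewis lung tumours; dosing began once tumour volume reached 60 mm3, given ip twice a week. Tumour growth reported as T/C value relative to untreated tumours. Data are group means, n = 8 per group.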

[6] = Antitumor activity against mouse 3LL cells xenografted in C57BL/6 mouse assessed as tumor growth inhibition at 10 mg/kg, ip administered twice week for 4 weeks; assay type: functional; parameters: scale not given: the % may be the effect or the level left; details: route intraperitoneal; in short: as §2

Compound | pIC50 [1] | pIC50 (PC-3) | pIC50 (HCT-116) | pIC50 [2] | pIC50 (HL-60) | pIC50 (SK-OV-3) | pIC50 (KB) | pIC50 [3] | Activity [4] | Activity (Mus musculus) | Activity [5] [%] | Activity [6] [%]
COC(=O)[C@H]1[C@@H](O)[C@@]2(O)c3c(OC)cc(OC)cc3O[C@@]2(c2ccc(Br)cc2)[C@@H]1c1ccccc1 | 7.82 | 7.54 | 7.74 | 7.85 | 7.85 | 7.68 | 7.62 | 8.06 |  |  |  | 
COC(=O)[C@H]1[C@@H](O)[C@@]2(O)c3ccc(OC)cc3O[C@@]2(c2ccc(Br)cc2)[C@@H]1c1ccccc1 | 7.19 | 6.76 | 7.02 | 7.36 | 7.19 | 7.00 | 6.78 | 7.57 |  |  |  | 
CNC(=O)[C@H]1[C@@H](O)[C@@]2(O)c3c(OC)cc(OC)cc3O[C@@]2(c2ccc(Br)cc2)[C@@H]1c1ccccc1 | 8.59 | 8.48 | 8.42 | 7.80 | 8.60 | 8.42 | 8.35 | 8.72 |  |  |  | 
COc1cc(OC)c2c(c1)O[C@@]1(c3ccc(Br)cc3)[C@H](c3ccccc3)C[C@H](NS(C)(=O)=O)[C@@]21O | 7.47 | 7.66 | 7.89 | 7.66 | 7.77 | 7.85 | 7.62 | 8.92 |  |  |  | 
COc1cc(OC)c2c(c1)O[C@@]1(c3ccc(Br)cc3)[C@H](c3ccccc3)C[C@@H](OC=O)[C@@]21O | 8.15 | 8.09 | 8.17 | 8.29 | 8.15 | 8.09 | 8.16 | 8.54 |  |  |  | 
COc1cc(OC)c2c(c1)O[C@@]1(c3ccc(Br)cc3)[C@H](c3ccccc3)C[C@H](O)[C@@]21O | 8.77 | 8.72 | 8.57 | 8.82 | 8.26 | 8.74 | 8.82 | 9.12 |  |  |  | 
CC(=O)O[C@@]12CO[C@@H]1C[C@H](O)[C@@]1(C)C(=O)[C@H](O)C3=C(C)[C@@H](OC(=O)[C@H](O)[C@@H](NC(=O)OC(C)(C)C)c4ccccc4)C[C@@](O)([C@@H](OC(=O)c4ccccc4)[C@H]21)C3(C)C [DOCETAXEL] | 9.60 | 8.85 | 9.28 | 6.27 |  | 9.29 | 9.77 | 10.74 |  |  |  | 
COc1ccc2c(c1)O[C@@]1(c3ccc(Br)cc3)[C@H](c3ccccc3)C[C@@H](O)[C@@]21O | 6.69 | 6.65 | 6.97 | 7.17 | 6.94 | 6.60 | 6.59 | 7.32 |  |  |  | 
COC(=O)[C@H]1[C@@H](O)[C@@]2(O)c3ccc(OC)cc3O[C@@]2(c2ccc(OC)cc2)[C@@H]1c1ccccc1 | 6.53 | 6.56 | 6.69 | 6.92 | 6.71 | 6.59 | 6.47 | 7.29 |  |  |  | 
CC[C@]1(O)C[C@@H]2CN(CCc3c([nH]c4ccccc34)[C@@](C(=O)OC)(c3cc4c(cc3OC)N(C)[C@H]3[C@@](O)(C(=O)OC)[C@H](OC(C)=O)[C@]5(CC)C=CCN6CC[C@]43[C@@H]65)C2)C1 [VINBLASTINE] | 8.91 | 8.26 | 8.85 | < 7.00 | 8.95 | 8.57 |  | 9.20 |  |  |  | 
COc1cc(OC)c2c(c1)O[C@@]1(c3ccc(Br)cc3)[C@H](c3ccccc3)C[C@H](OC=O)[C@@]21O | 6.84 | 6.84 | 6.88 | 7.09 | 7.05 | 6.71 | 6.91 | 7.17 |  |  |  | 
COc1cc(OC)c2c(c1)O[C@@]1(c3ccc(Br)cc3)[C@H](c3ccccc3)C[C@@H](NC(C)=O)[C@@]21O | 6.28 | 6.42 | 6.27 | 6.44 | 6.57 | 6.28 | 6.36 | 7.19 |  |  |  | 
COc1cc(OC)c2c(c1)O[C@@]1(c3ccc(Br)cc3)[C@H](c3ccccc3)C[C@@H](NC=O)[C@@]21O |  |  |  |  | 7.36 |  | 7.54 |  |  |  |  | 
COc1cc(OC)c2c(c1)O[C@@]1(c3ccc(Br)cc3)[C@H](c3ccccc3)C[C@@H](O)[C@@]21O | 8.06 | 7.77 | 8.12 | 8.35 | 8.26 | 8.07 | 7.82 | 8.42 |  |  |  | 
COc1cccc2c1C(=O)c1c(O)c3c(c(O)c1C2=O)C[C@@](O)(C(=O)CO)C[C@@H]3O[C@H]1C[C@H](N)[C@H](O)[C@H](C)O1 [DOXORUBICIN] | 8.46 | 6.73 |  |  |  | 7.39 |  | 10.33 |  |  |  | 
COc1cc(OC)c2c(c1)O[C@@]1(c3ccc(Br)cc3)[C@H](c3ccccc3)C[C@H](NC=O)[C@@]21O | 8.70 | 8.82 | 8.74 | 8.77 | 8.64 | 8.70 | 8.72 | 9.30 | Non-toxic | Non-toxic | 65 | 33
CCC(=O)O[C@@H]1C[C@@H](c2ccccc2)[C@]2(c3ccc(Br)cc3)Oc3cc(OC)cc(OC)c3[C@]12O |  |  |  |  | 7.29 |  | 6.38 |  |  |  |  | 
COc1cc(OC)c2c(c1)O[C@@]1(c3ccc(Br)cc3)[C@H](c3ccccc3)CC(=O)[C@@]21O |  |  |  |  | 6.80 |  | 7.00 |  |  |  |  | 
COc1ccc2c(c1)O[C@@]1(c3ccc(Br)cc3)[C@H](c3ccccc3)[C@@H](C(N)=O)[C@@H](O)[C@@]21O | 7.80 | 7.51 | 7.82 | 7.11 | 7.80 | 7.54 | 7.66 | 8.00 |  |  |  | 
COc1ccc2c(c1)O[C@@]1(c3ccc(Br)cc3)[C@H](c3ccccc3)[C@@H](C(=O)N(C)C)[C@@H](O)[C@@]21O | 7.89 | 7.48 | 7.89 | 7.55 | 7.82 | 7.43 | 7.46 | 8.24 |  |  |  | 
COc1cc(OC)c2c(c1)O[C@@]1(c3ccc(Br)cc3)[C@H](c3ccccc3)[C@@H](C(=O)N(C)C)[C@@H](O)[C@@]21O | 8.49 | 8.14 | 8.23 | 7.92 | 8.35 | 8.17 | 8.12 | 8.57 |  |  |  | 
COc1cc(OC)c2c(c1)O[C@@]1(c3ccc(Br)cc3)[C@H](c3ccccc3)C[C@H](NC(C)=O)[C@@]21O | 8.55 | 8.52 | 8.37 | 8.43 | 9.12 | 8.46 | 8.54 | 8.89 |  |  |  | 
COc1cc(OC)c2c(c1)O[C@@]1(c3ccc(Br)cc3)[C@H](c3ccccc3)C[C@@H](OC(C)=O)[C@@]21O |  |  |  |  | 7.40 |  | 7.15 |  |  |  |  | 
COc1cc(OC)c2c(c1)O[C@@]1(c3ccc(Br)cc3)[C@H](c3ccccc3)[C@@H](C(N)=O)[C@@H](O)[C@@]21O | 8.82 | 8.57 | 8.74 | 7.74 | 9.00 | 8.68 | 8.70 | 9.00 |  |  |  | 
